# Assay results from different studies.
# Protocols differ between the studies behind these lines.
# ABCB1: ATP-dependent translocase ABCB1 (ABCB1, Homo sapiens, UniProt P08183)
SMILES,target or system,test,test system,conditions,endpoint,result
CC(C)CCC[C@@H](C)[C@H]1CC[C@H]2[C@@H]3CC=C4C[C@@H](OC(=O)CCC(=O)NCCCC[C@H](NC(=O)[C@H]5CCCN5C(=O)[C@H](CCC(=O)O)NC(=O)[C@H](C)NC(=O)[C@@H](NC(=O)C[C@H](O)[C@H](CC(C)C)NC(=O)[C@H](CC(N)=O)NC(=O)[C@@H](NC(=O)[C@H](CCC(=O)O)NC(=O)CNC(=O)[C@@H](CCCCN)NC(=O)CNC(=O)[C@H](CC(C)C)NC(=O)[C@@H]5CCCN5C(=O)[C@@H](CCCCN)NC(=O)[C@H](Cc5ccccc5)NC(=O)[C@H](Cc5ccc(O)cc5)NC(=O)[C@@H]5CCCN5C(=O)[C@@H](N)Cc5ccc(O)cc5)C(C)C)C(C)C)C(N)=O)CC[C@]4(C)[C@H]3CC[C@]12C,,,aqueous buffer,pH 6.5,thermodynamic solubility,> 500 µg/mL
CC1(C)CCC2(CC1)N[C@@H](C(=O)N[C@@H]1CC[C@@H](C(N)=O)OC1)[C@H](c1ccnc(Cl)c1F)[C@]21C(=O)Nc2cc(Cl)ccc21,ABCB1,,Caco-2,"10 µM, 2 h",efflux ratio,9.3
C[C@]12CCCN1CC1=NNC(=O)c3cc(F)cc4[nH]c2c1c34,ABCB1,,MDCK-MDR1,1 µM,Papp B→A,36.4 ×10⁻⁶ cm/s
Cc1cc(-c2ccc(C(F)(F)F)cn2)[nH]c1C(=O)N[C@H](CN)c1nc(CO)cs1,Cf2Th-CCR5,"cell growth or viability, MTS",,48 h,CC50,> 47 µM
COCCc1ccc(OCC(O)CNC(C)C)cc1 (centres unmarked),ABCB1,,MDCK-MDR1,5 µM,Papp B→A,31.5 ×10⁻⁶ cm/s
O=C(O)CSc1nnc(Br)n1-c1ccc(C2CC2)c2ccccc12,"Multidrug and toxin extrusion protein 2 (SLC47A2, Homo sapiens, UniProt Q86VL8)","transporter uptake, inhibitor",HEK293,"1 µM, 2 min",inhibition,-21%
CC[C@H](C)[C@H](NC(=O)[C@H](Cc1ccccc1)NC(=O)[C@H](Cc1ccc(O)cc1)NC(=O)[C@@H]1CCCN1C(=O)[C@@H](N)Cc1ccc(O)cc1)C(=O)N1CCC[C@H]1C(=O)N[C@@H](CC(C)C)C(=O)N[C@H](CCCCN)C(=O)NCC(=O)NCC(=O)N[C@@H](CCC(=O)O)C(=O)N[C@H](C(=O)N[C@@H](CC(N)=O)C(=O)N[C@@H](CC(C)C)[C@@H](O)CC(=O)N[C@H](C(=O)N[C@@H](C)C(=O)N[C@@H](CCC(=O)O)C(=O)N1CCC[C@@H]1C(=O)N[C@@H](CCCCNC(=O)CCC(=O)O[C@H]1CC[C@@]2(C)C(=CC[C@H]3[C@@H]4CC[C@H]([C@H](C)CCCC(C)C)[C@@]4(C)CC[C@@H]32)C1)C(N)=O)C(C)C)C(C)C,,,aqueous buffer,pH 6.5,thermodynamic solubility,< 1 µg/mL
O=C(CCCCCCC(=O)Nc1ccc(CC[18F])cc1)NO,LNCaP,,"male nude, tumour","intravenous, 2 h, tumour-bearing",tracer uptake,1.5 %ID/g
CC1=NN(c2ccc(C)c(C)c2)C(=O)/C1=N\Nc1cccc(-c2cccc(C(=O)O)c2)c1O,LN-229,cell growth or viability,,72 h,IC50,20 to 30 µM
O=C1CC(N(CCc2ccccc2)C(=S)Nc2ccccc2)C(=O)N1c1ccc(Br)cc1 (centres unmarked),Jurkat,"cell growth or viability, ATP luminescence",,18 h,CC50,< 20 µM
CCn1cnc2c(=O)[nH]c(N)nc21.NCCNCCN.[Pt+2],Jurkat,"cell growth or viability, WST-1",,,IC50,> 100 µM
CC[C@@H]1CN(C(=O)NCC(F)(F)F)C[C@@H]1c1cnc2cnc3[nH]ccc3n12,,,"beagle dog, plasma","oral, 1 mg/kg, single dose",MRT(0-t),9.27 h
COc1ccc(S(=O)(=O)ON=C2C=C(C)C(=O)C(C)=C2)cc1,LNCaP,cell growth or viability,,,CC50,3.54 µM
Cc1cc(-c2ccc(C(F)(F)F)cn2)[nH]c1C(=O)N[C@@H](CN)c1ncc(CO)s1,Cf2Th-CCR5,"cell growth or viability, MTS",,48 h,CC50,> 47 µM
